L major viab: reduces viability of Leishmania major promastigotes; actives 9% (n = 200,000); inhibition, % at 10 µM; resazurin fluorescence viability; in the data active means inhibition above about 50%;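 further: promastigotes grown with compound for 44 hours at 28 °C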
CHOP inhibitor: inhibitors of CHOP induction in ER stress response; AID 2732; CHO-K1 CHOP-promoter luciferase, tunicamycin-induced, 15-18 h; inhibition, % at 10 µM; actives 3.8% (n = 220,000);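 active means compounds that reduced the stress-induced luciferase reporter signal by more than about 70% of percent inhibition, limit read from the data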;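 further: 0% = tunicamycin plus vehicle and 100% = wells without tunicamycin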
bCat nuc transl: alters nuclear translocation of beta-catenin in HeLa cells; immunofluorescence imaging; nuclear translocation activity, % at 5 µM; actives 0.3% (n = 190,000); AID 1665;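 active means nuclear translocation activity above 50% at 5 µM, with a well cell count of 50 or more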;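 further: per-cell ratio of nuclear to cytoplasmic median beta-catenin stain intensity; plate controls were DMSO negative control for no effect and GSK-3 inhibitor IX positive control for full effect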
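System: Human HeLa cells, endogenous beta-catenin | Compound dosing: 5 µM primary, 0.02–20 µM confirmation | Timing: 24 h compound exposure at 37°C, 5% CO2 | Measured by: Fluorescence imaging of beta-catenin antibody stain plus DAPI | Read-out basis: % activation of per-cell nuclear versus cytoplasmic median beta-catenin signal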
Dynein transport: dynein cargo transport inhibition | actives 0.47% (n = 220,000) | z-score, hits read low | 3617.4 mouse cells, GR-EGFP nuclear translocation imaging; test concentration mostly 20 µM; stimulated with dexamethasone, 1 µM; hits give low values;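 active means plate z-score of nuclear minus cytoplasmic receptor signal below a set negative limit, without overly bright fluorescence or cell loss, cut at about -3.5 in these data, passing the limit was not always enough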;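 further: z-score of nuclear minus cytoplasmic ring GR-EGFP intensity difference per well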
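Buffer or medium: tet-free, stripped-serum medium; reagent: dexamethasone at 1.0 µM final, 30 min; incubation: 48 h induction, 1 h compound, 30 min dex at 37 °C; measured by: formaldehyde fixation, Hoechst nuclear stain, 10x automated fluorescence imaging; read-out: nuclear-to-cytoplasmic GR-EGFP distribution per well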
Autophagy HCS: alters autophagy in cells; MEF GFP-LC3 puncta imaging; test concentration mostly 10 µM; calls only at 10 µM (by protocol); actives 0.98% (n = 190,000); AID 463193;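 active means percentage of spot-positive cells more than 3 SD above its plate mean, without a fluorescence outlier flag or 80% toxicity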;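 further: spot-positive cell cutoff set from DMSO-treated cells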
MT stabilizer: microtubule stabilizers in HeLa cells | HeLa tubulin immunostaining HCS, 24 h; share of cells brighter than vehicle mean+2SD | % tubulin-high responders, % at 10 µM | actives 0.83% (n = 200,000) | AID 2205;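 active means plate Z-score above 3 for both tubulin-high and condensed-nucleus cell shares, with cell loss under 80%, at 10 µM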;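 further: anti alpha tubulin signal scored within the nucleus-defined area of each cell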
* = called active by the depositor; i = inactive; · = no result shown; + = active, no number. Only some compounds are listed: those with a hit (about 12% of all), similar ones and a draw of the others.

SMILES | L major viab | CHOP inhibitor | bCat nuc transl | Dynein transport | Autophagy HCS | MT stabilizer
CCOc1ccc(-c2nc(CSCC(=O)N3CCN(c4cccc(OC)c4)CC3)c(C)o2)cc1 | 5 | 74* | · | -0.58 | i | 10
CCNc1nc(N2CCOCC2)nc(N(c2ccccc2)c2ccccc2)n1 | -3 | 72* | 0 | 0.19 | i | 3
O=c1cc(N2CCCC2)c(-c2ccccc2)n[nH]1 | -3 | -11 | -2 | -0.94 | i | 2
COc1nc(Nc2ccc([N+](=O)[O-])cc2)nc(NC2CCCCC2)n1 | 89* | 82* | 0 | 0.58 | i | 3
COc1cc(C2C(Oc3ccccc3C)C(=O)N2Cc2ccc(F)cc2)cc(OC)c1OC (centres undefined) | 99* | -11 | 0 | 0.86 | i | 2
O=C1C2C3C=CC(CC3)C2C(=O)N1/N=C/c1c(O)ccc2ccccc12 (centres undefined) | -5 | 72* | -2 | 0.62 | i | 2
O=C(Cc1c[nH]c2ccccc12)NC1(C(=O)NC2CCCC2)CCCCC1 | -6 | 8 | · | 0.68 | i | 2
O=C(CN1CCN(Cc2ccc3c(c2)OCO3)CC1)c1c[nH]c2ccccc12 | 86* | 45 | -1 | -1.1 | i | 4
Cc1ccn2c(NC(C)(C)C)c(-c3cccs3)nc2c1 | 26 | -12 | 0 | -0.21 | i | 4
Cc1ccc(C2C(C#N)=C(N)OC3=C2C(=O)CC(C)(C)C3)s1 (centres undefined) | · | 16 | 0 | 1.9 | · | ·
C/C(=N\N(Cc1ccccc1)c1ccccc1)c1ccncc1 | 35 | 31 | 2 | 0.26 | i | 3
Cc1cc(NC(=O)CSc2nnc(Cc3cccn3C)n2CCc2ccccc2)no1 | -3 | 36 | -2 | 1.1 | i | 4
CCOc1ccccc1/C=N/NC(=O)Cc1csc(Nc2cccc(C(F)(F)F)c2)n1 | 3 | 52 | -2 | -0.24 | i | 2
Cc1ccc(-n2c(=O)c3sccc3n(Cc3cc(=O)n4cc(Cl)ccc4n3)c2=O)cc1F | 2 | 29 | 4 | -0.26 | i | 3
N/C(=N\NC(=O)c1sccc1OCc1ccc(Cl)cc1Cl)c1ccccn1 | 100* | 18 | 0 | -0.0096 | i | 5
Cc1cccc(N2CCN(C(=S)Nc3ccc4nc(N5CCN(C)CC5)cc(C)c4c3)CC2)c1C | 101* | 105* | 3 | 0.48 | + | 8
CCC1(C)Cc2c(sc3nc(NN)n(C)c(=O)c23)CO1 (centres undefined) | 95* | 8 | · | -0.11 | i | 1
COCCN1C(=O)C(CC(=O)Nc2ccc(C(=O)O)cc2)SC1=Nc1ccccc1 (centres undefined) | -5 | -8 | · | -0.2 | i | 1
CCC(=O)Nc1ccc(C(=O)NCCCn2ccnc2)cc1 | -1 | 2 | 1 | -0.37 | i | 2
O=C(NC(=S)NC(c1ccccc1)c1ccncc1)c1ccccc1 (centres undefined) | 45 | 39 | -2 | 0.69 | i | 3
CCOC(=O)c1sc(NC(=O)C(CC)Sc2nnc3c4ccccc4n(C(C)C)c3n2)nc1C (centres undefined) | 72* | 69 | -6 | -0.26 | i | 8
COC(=O)C1=C(C)N(c2ccc(C)c(C)c2)/C(=C/c2cccs2)C1=O | 82* | 10 | 6 | -1.2 | i | 3
COc1ccccc1N(C)S(=O)(=O)c1ccc(C(=O)OCC(=O)N(C(C)C)C(C)C)cc1 | 100* | 36 | 0 | 0.086 | i | 4
CCOC(=O)Cn1cc(/C=N/NC(=O)c2cc3ccccc3o2)c2ccccc21 | · | -21 | -1 | -0.29 | · | ·
CC(CC(=O)c1cccs1)CC(=O)c1cccs1 | -7 | 16 | -1 | -0.42 | i | 7
SMILES | L major viab | CHOP inhibitor | bCat nuc transl | Dynein transport | Autophagy HCS | MT stabilizer
O=C(NCCCn1ccnc1)c1ccc(N2CCCCCC2)c([N+](=O)[O-])c1 | 90* | 21 | -3 | -0.56 | i | 1
c1ccc(C2CC(c3ccccc3)n3c(nc4ccccc43)N2)cc1 (centres undefined) | 13 | -11 | -1 | 0.11 | i | 3
O=C(/C=C/NNC(=O)c1ccccc1)c1ccccc1 | 1 | -2 | 0 | -1.6 | i | 3
CCSc1ncc(/C=N/Nc2ccc(F)cc2)n1C | 69* | 23 | -1 | 0.66 | i | 4
O=C(NC1CCCC1)C(c1ccc(F)cc1)N(Cc1ccccc1Cl)C(=O)CCl (centres undefined) | 98* | 108* | 5 | -0.3 | i | 2
COc1ccc(NC(=O)Cc2ccccc2)cn1 | -3 | 22 | 1 | -0.53 | i | 2
COc1cccc(CNc2ncn[nH]2)c1OCc1ccc(F)cc1 | 3 | 19 | 1 | -0.48 | i | 3
Cc1cc(C)nc(/N=C(\N)C2=C(O)CC(C)(C)CC2=O)n1 | -2 | 11 | 0 | 0.93 | i | 2
CCc1ccc2[nH]c(=O)c(CN(Cc3ccc(OC)cc3)Cc3nnnn3CCOC)cc2c1 | 10 | 36 | 1 | -0.53 | + | 3
C/C(=C/C=N/Nc1nc(N2CCCCC2)nc(N2CCCCC2)n1)c1ccccc1 | 14 | 23 | 2 | 0.56 | i | 4
COc1ccc(C2CC(=O)C3=C(C2)Nc2ncnn2C3c2ccccc2)cc1 (centres undefined) | 91* | -5 | 0 | -0.68 | i | 3
Cc1nn(-c2ccccc2)c(C)c1/C=C/C(=O)OCC(=O)N(C)C1CCS(=O)(=O)C1 (centres undefined) | 14 | 12 | 1 | 0.92 | i | 4
CC(C)NC(=S)N/N=C/c1cccnc1 | · | -14 | 0 | -0.87 | · | ·
O=C(c1ccc(Br)o1)N(Cc1ccccc1)c1ccccn1 | 1 | -2 | -2 | -1.3 | i | 1
O=S(=O)(Nc1nc2ccc(S(=O)(=O)N3CCCC3)cc2s1)c1ccc(F)cc1 | -8 | -5 | · | 1.2 | i | 3
Fc1ccc(Br)cc1C1C=C(c2cccnc2)Nc2ncnn21 (centres undefined) | 6 | · | · | 1.1 | i | 18*
c1ccc(N2CCN(c3ccccc3)C2c2cccnc2)cc1 | 92* | 8 | 3 | -0.33 | i | 2
COc1ccc(C2C3=C(CC(C)(C)CC3=O)OC(N)=C2[N+](=O)[O-])cc1 (centres undefined) | 19 | 30 | -1 | 0.53 | i | 5
O=C(CN1C(=O)/C(=C\c2ccc(F)cc2)Oc2ccccc21)N1CCN(c2ccccn2)CC1 | -2 | 90* | 1 | 0.14 | i | 2
Cc1ccc(NC(=O)C2(NC(=O)c3ccccn3)CCCCC2)cc1Br | 58* | -27 | 0 | -0.022 | i | 9
O=C(CN1CCN(c2ncccn2)CC1)NCCC1=CCCCC1 | -4 | 7 | 0 | -1.3 | i | 4

High-throughput results from PubChem.
